Series [1] is described as follows: Selectivity ratio of Ki for displacement of [3H]PSB-603 from recombinant mouse A2B adenosine receptor expressed in CHO cell membranes to Ki for displacement of [3H]PSB-603 from recombinant human A2B adenosine receptor expressed in CHO cell membranes.
Series [2] addresses T1, Adenosine receptor A3 (Homo sapiens, UniProt P0DMS8).
T1 sequence (P0DMS8 whole entry): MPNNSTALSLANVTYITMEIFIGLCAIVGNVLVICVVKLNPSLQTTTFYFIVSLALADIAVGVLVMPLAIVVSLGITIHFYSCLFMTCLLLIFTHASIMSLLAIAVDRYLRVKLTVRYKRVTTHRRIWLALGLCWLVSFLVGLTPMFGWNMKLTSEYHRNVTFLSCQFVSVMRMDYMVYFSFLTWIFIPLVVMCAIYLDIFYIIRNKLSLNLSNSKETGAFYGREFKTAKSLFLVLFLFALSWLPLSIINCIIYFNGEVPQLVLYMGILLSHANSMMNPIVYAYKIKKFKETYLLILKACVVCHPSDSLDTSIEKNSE
Briefly: Displacement of [3H]PSB-11 from recombinant human A3 adenosine receptor expressed in CHO cell membranes measured after 45 mins in presence of adenosine deaminase by liquid scintillation counting method. In short, it runs like this: (§1)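 Competition binding on membranes of cells recombinantly expressing the human receptor (CHO or HEK cells), with tritiated radioligand per subtype: [3H]PSB-603 for A2B, [3H]MSX-2 for A2A, [3H]CCPA for A1, [3H]PSB-11 for A3. Ki ± SEM from n = 3, some from extrapolated curves. Weak binders are reported as % inhibition of radioligand binding at 1 μM.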
On the technique in general: Loss of bound radioactivity is the signal in a displacement assay; it reports binding, not function.

The target in series [3] is T2, Adenosine receptor A1 (Homo sapiens, UniProt P30542).
T2 sequence (P30542 whole entry): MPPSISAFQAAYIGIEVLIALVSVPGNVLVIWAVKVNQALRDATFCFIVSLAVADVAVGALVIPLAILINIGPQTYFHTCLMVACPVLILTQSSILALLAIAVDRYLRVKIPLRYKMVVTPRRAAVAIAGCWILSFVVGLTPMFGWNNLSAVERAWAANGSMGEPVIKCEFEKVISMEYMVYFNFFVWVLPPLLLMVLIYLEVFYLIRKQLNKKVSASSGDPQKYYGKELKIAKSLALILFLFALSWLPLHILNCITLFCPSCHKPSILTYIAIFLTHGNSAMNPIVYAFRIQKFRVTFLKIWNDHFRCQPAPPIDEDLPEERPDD
Briefly: Displacement of [3H]CCPA from recombinant human A1 adenosine receptor expressed in CHO cell membranes measured after 90 mins in presence of adenosine deaminase by liquid scintillation counting method. In short, it runs like this:
as §1

Series [4] has as its target T3, Adenosine receptor A1 (Mus musculus, UniProt Q60612).
T3 sequence (Q60612 whole entry): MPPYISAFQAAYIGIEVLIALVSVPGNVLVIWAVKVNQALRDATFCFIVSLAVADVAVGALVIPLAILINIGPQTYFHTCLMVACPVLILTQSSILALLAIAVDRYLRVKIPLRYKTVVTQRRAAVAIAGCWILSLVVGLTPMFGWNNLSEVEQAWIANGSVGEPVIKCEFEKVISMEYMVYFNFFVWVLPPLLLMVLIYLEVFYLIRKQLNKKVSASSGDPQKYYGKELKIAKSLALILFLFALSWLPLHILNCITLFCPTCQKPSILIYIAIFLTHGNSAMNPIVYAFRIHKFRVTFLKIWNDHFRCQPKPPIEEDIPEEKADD
In words: Displacement of [3H]CCPA from recombinant mouse A1 adenosine receptor expressed in CHO cell membranes measured after 90 mins in presence of adenosine deaminase by liquid scintillation counting method.

The target in series [5] is T4, Adenosine receptor A2b (Homo sapiens, UniProt P29275).
T4 sequence (P29275 whole entry): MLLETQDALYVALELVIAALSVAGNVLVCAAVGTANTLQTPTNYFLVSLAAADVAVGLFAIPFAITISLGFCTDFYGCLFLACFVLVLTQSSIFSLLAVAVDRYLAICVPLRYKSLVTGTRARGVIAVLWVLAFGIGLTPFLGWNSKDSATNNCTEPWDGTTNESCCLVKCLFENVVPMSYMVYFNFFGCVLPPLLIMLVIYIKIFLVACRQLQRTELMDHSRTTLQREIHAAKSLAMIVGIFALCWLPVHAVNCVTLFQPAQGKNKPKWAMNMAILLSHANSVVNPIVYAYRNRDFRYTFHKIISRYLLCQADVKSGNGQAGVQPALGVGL
Briefly: Displacement of [3H]PSB-603 from recombinant human A2B adenosine receptor expressed in CHO cell membranes measured after 75 mins in presence of adenosine deaminase by liquid scintillation counting method. An outline of the steps:
as §1

For another series, the species on record is Mus musculus. In words: Selectivity ratio of Ki for displacement of [3H]CCPA from recombinant mouse A1 adenosine receptor expressed in CHO cell membranes to Ki for displacement of [3H]PSB-603 from recombinant mouse A2B adenosine receptor expressed in CHO cell membranes.
For series [6], the species on record is Homo sapiens. In words: Selectivity index, ratio of Ki for displacement of [3H]CCPA from recombinant human A1 adenosine receptor expressed in CHO cell membranes to Ki for displacement of [3H]PSB-603 from recombinant human A2B adenosine receptor expressed in CHO cell membranes.
The target in series [7] is T5, Adenosine receptor A2b (Mus musculus, UniProt Q60614).
T5 sequence (Q60614 whole entry): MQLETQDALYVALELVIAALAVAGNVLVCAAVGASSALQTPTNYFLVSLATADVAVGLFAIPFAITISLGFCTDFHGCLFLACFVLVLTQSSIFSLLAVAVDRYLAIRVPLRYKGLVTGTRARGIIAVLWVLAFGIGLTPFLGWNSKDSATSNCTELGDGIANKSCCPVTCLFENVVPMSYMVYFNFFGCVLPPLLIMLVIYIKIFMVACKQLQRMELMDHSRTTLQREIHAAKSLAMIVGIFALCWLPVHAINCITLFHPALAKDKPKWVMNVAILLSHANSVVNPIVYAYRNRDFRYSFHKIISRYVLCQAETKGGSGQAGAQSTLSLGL
Briefly: Displacement of [3H]PSB-603 from recombinant mouse A2B adenosine receptor expressed in CHO cell membranes measured after 75 mins in presence of adenosine deaminase by liquid scintillation counting method.

In series [8] the target is T6, Adenosine receptor A2b (Homo sapiens) (UniProt P29275).
T6 sequence (whole entry): T4 sequence (P29275 whole entry)
Briefly: Competitive antagonist activity at recombinant human A2B adenosine receptor expressed in CHO cells assessed as reduction in NECA-induced […] cAMP accumulation preincubated for 10 mins followed by NECA stimulation for 15 mins […] and measured after 15 mins. In kind it is functional, cell-based. Background: Cyclic AMP is a second messenger, typically raised through Gs and lowered through Gi signalling.

Series [9] addresses T7, Adenosine receptor A3 (Homo sapiens) (UniProt P0DMS8).
T7 sequence (whole entry): T1 sequence (P0DMS8 whole entry)
Briefly: Displacement of [3H]PSB-11 from recombinant human A3 adenosine receptor expressed in CHO cell membranes at 1 uM measured after 45 mins in presence of adenosine deaminase by liquid scintillation counting method relative to control. In short, it runs like this:
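Single-point competition binding at human AR subtype membranes, each against its own tritiated radioligand. The test compound is given at 1 μM, and the result is reported as percent inhibition of radioligand binding. The radioligand-specific footnotes give n = 3.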

The species entered for series [10] is Homo sapiens. In words: Selectivity index, ratio of Ki for displacement of [3H]MSX-2 from recombinant human A2A adenosine receptor expressed in CHO cell membranes to Ki for displacement of [3H]PSB-603 from recombinant human A2B adenosine receptor expressed in CHO cell membranes.
The target of series [11] is T8, Adenosine receptor A3 (Mus musculus) (UniProt Q61618).
T8 sequence (whole entry): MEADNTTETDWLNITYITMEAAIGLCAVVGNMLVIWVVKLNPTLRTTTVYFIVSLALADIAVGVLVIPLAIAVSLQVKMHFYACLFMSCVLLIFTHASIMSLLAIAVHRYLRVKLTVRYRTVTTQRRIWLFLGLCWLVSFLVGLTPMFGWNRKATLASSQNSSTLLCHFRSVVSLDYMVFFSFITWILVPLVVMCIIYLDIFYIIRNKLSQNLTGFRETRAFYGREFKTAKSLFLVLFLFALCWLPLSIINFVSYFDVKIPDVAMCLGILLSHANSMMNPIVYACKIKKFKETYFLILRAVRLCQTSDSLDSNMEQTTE
Briefly: Displacement of [3H]NECA from recombinant mouse A3 adenosine receptor expressed in CHO cell membranes at 1 uM measured after 180 mins in presence of adenosine deaminase by liquid scintillation counting method relative to control.

In series [12] the target is T9, Adenosine receptor A3 (Mus musculus, UniProt Q61618).
T9 sequence (Q61618 whole entry): T8 sequence (whole entry)
Briefly: Displacement of [3H]NECA from recombinant mouse A3 adenosine receptor expressed in CHO cell membranes measured after 180 mins in presence of adenosine deaminase by liquid scintillation counting method.

In another series the target is Adenosine receptor A2a (Homo sapiens, UniProt P29274). In words: Displacement of [3H]MSX-2 from recombinant human A2A adenosine receptor expressed in CHO cell membranes measured after 30 mins in presence of adenosine deaminase by liquid scintillation counting method. In short, it runs like this:
as §1

The nature of series [13]: Semi-thermodynamic solubility of the compound at 200 uM after 24 hrs by LC/MS-based shake-flask method. Format: physicochemical. As to conditions: read-out: Therm_solubility.

The record followed here is ChEMBL document CHEMBL4346653, “A2B Adenosine Receptor Antagonists with Picomolar Potency” (J Med Chem, 2019).

Converted amounts (≈) assume the structure as drawn. Bounds are passed on as bounds.

Chain of Adenosine receptor A2a (P29274 whole entry): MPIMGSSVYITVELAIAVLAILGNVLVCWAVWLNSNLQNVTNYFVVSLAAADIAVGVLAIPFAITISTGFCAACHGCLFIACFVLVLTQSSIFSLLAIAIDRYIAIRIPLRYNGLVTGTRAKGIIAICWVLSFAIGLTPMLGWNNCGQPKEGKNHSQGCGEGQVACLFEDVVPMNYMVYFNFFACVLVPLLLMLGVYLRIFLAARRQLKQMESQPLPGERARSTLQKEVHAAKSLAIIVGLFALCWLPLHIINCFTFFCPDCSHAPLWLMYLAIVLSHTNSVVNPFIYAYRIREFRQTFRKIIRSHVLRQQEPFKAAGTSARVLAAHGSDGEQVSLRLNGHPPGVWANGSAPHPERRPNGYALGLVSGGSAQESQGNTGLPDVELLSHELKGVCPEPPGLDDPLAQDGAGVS

A word on the Ki: it is a dissociation constant, usually derived from enzyme kinetics or from competition with a known ligand. The Kb is the equilibrium dissociation constant of an antagonist, usually derived from a functional assay. As usually defined, the inhibition is how much of the control response was suppressed. Turning to `CCCn1c(=O)[nH]c2nc(-c3ccc(S(=O)(=O)N4CCN(Cc5cccc(Br)c5)CC4)cc3)[nH]c2c1=O`, the Ratio Ki was 1.5 to 6 in series [1], > 120 in the series listed under Mus musculus, 620 in the series filed under Homo sapiens [6] and 620 in the series listed under Homo sapiens [10]. In addition, the inhibition constant Ki is > 1000 nM at Adenosine receptor A3 [2]; 928 nM on Adenosine receptor A1 [3]; 107 nM on Adenosine receptor A1 [4]; 0.148 nM at Adenosine receptor A2b [5]; 0.901 nM at Adenosine receptor A2b [7]; > 1000 nM at Adenosine receptor A3 [12]. The Ki at Adenosine receptor A2a worked out at 92.4 nM. Also, the antagonist dissociation constant (Kb) in series [8] was 0.201 nM. The values for the inhibition in [9] and in [11] were 23% and 5%, respectively.

For `CCCn1c(=O)[nH]c2nc(-c3ccc(S(=O)(=O)N4CCN(c5ccc(Cl)cc5)CC4)cc3)[nH]c2c1=O`, the solubility thermodynamic at 24 h, 200 µM in series [13] stood at 3.2 µM (≈ 1.69 µg/mL).

`CCCn1c(=O)[nH]c2nc(-c3ccc(S(=O)(=O)N4CCN(Cc5ccc(Cl)cc5)CC4)cc3)[nH]c2c1=O`: the solubility thermodynamic at 24 h, 200 µM in [13] turned out to be 3.2 µM (≈ 1.74 µg/mL).
